Where “and” joins values, the source holds several entries; their conditions need not be identical. Identical values can stand only once.
Tested on: U2OS
Test: Multiplex assay against U2OS
Format: toxicity, cell-based
Conditions: human
Outline: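 Imaging took place on a CQ1 microscope at 37°C and 5% CO2 once compound had been added to live cells stained at seeding with Hoechst33342, BioTracker Green Microtubule Cytoskeleton Dye, MitoTracker Red and Annexin V Alexa Fluor 680. CellPathfinder machine-learning gating classed cells as Hoechst high-intensity objects or normal cells, classed normal cells as having healthy, pyknosed or fragmented nuclei, and classed pyknosed cells as mitotic or apoptotic. Tubulin, mitochondrial-mass and membrane-permeability phenotypes are per cents of the healthy-nucleus cells.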

[1] = 12 h, 1 µM, compound concentration 1 uM
[2] = 12 h, 10 µM, compound concentration 10 uM
[3] = 24 h, 1 µM, compound concentration 1 uM
[4] = 24 h, 10 µM, compound concentration 10 uM
[5] = 48 h, 1 µM, compound concentration 1 uM
[6] = 48 h, 10 µM, compound concentration 10 uM

With `Cc1[nH]nc2ccc(-c3cncc(OCC(N)Cc4c[nH]c5ccccc45)c3)cc12` (configuration not stated) the “Population Apoptotic (%)” value [1] was 44.72% and 48.45%, the “Population Fragmented Nuclei (%)” value [1] was 8.59% and 11.33% and the “Population Healthy Nuclei (%)” value [1] was 46.81% and 24%. The “Population Hoechst High Intensity Objects (%)” value [1] was 0%, the “Population Membrane Permeable-Phenotype (%)” value [1] was 2.37% and 0% and the “Population Mitotic Cells (%)” value [1] was 55.28% and 51.55%. The “Population Normal (%)” value [1] was 100%, the “Population Pyknosed Nuclei (%)” value [1] was 44.6% and 64.67% and the “Population Tubulin-Different-Phenotype (%)” value [1] was 4.73% and 0%. The “Total Cell Count” value [1] was 361 and 150, the “Population Apoptotic (%)” value [2] was 65.77% and 68.92% and the “Population Fragmented Nuclei (%)” value [2] was 11.37% and 8.4%. The “Population Healthy Nuclei (%)” value [2] was 2.49% and 6.87%, the “Population Hoechst High Intensity Objects (%)” value [2] was 0% and the “Population Membrane Permeable-Phenotype (%)” value [2] was 0% and 22.22%. For the same compound, the “Population Mitochondria Different-Phenotype (%)” value [2] was 35.71% and 55.56%, the “Population Mitotic Cells (%)” value [2] was 34.23% and 31.08% and the “Population Normal (%)” value [2] was 100%. The “Population Pyknosed Nuclei (%)” value [2] was 86.15% and 84.73%, the “Population Tubulin-Different-Phenotype (%)” value [2] was 42.86% and 33.33% and the “Total Cell Count” value [2] was 563 and 262. For the same compound, the “Population Apoptotic (%)” value [3] was 64.71% and 80.2%, the “Population Fragmented Nuclei (%)” value [3] was 9.73% and 13.51% and the “Population Healthy Nuclei (%)” value [3] was 38.6% and 18.24%. For the same compound, the “Population Hoechst High Intensity Objects (%)” value [3] was 0%, the “Population Membrane Permeable-Phenotype (%)” value [3] was 3.15% and 3.7% and the “Population Mitotic Cells (%)” value [3] was 35.29% and 19.8%. For the same compound, the “Population Normal (%)” value [3] was 100%, the “Population Pyknosed Nuclei (%)” value [3] was 51.67% and 68.24% and the “Population Tubulin-Different-Phenotype (%)” value [3] was 2.36% and 7.41%. For the same compound, the “Total Cell Count” value [3] was 329 and 148, the “Population Apoptotic (%)” value [4] was 93.93% and 93.15% and the “Population Fragmented Nuclei (%)” value [4] was 7.63% and 5.95%. For the same compound, the “Population Healthy Nuclei (%)” value [4] was 4.33% and 7.14%, the “Population Hoechst High Intensity Objects (%)” value [4] was 0% and the “Population Mitochondria Different-Phenotype (%)” value [4] was 17.65% and 50%. For the same compound, the “Population Mitotic Cells (%)” value [4] was 6.07% and 6.85%, the “Population Normal (%)” value [4] was 100% and the “Population Pyknosed Nuclei (%)” value [4] was 88.04% and 86.9%. The “Population Tubulin-Different-Phenotype (%)” value [4] was 35.29% and 16.67%, the “Total Cell Count” value [4] was 393 and 168 and the “Population Apoptotic (%)” value [5] was 73.68% and 85.57%. The “Population Fragmented Nuclei (%)” value [5] was 8.46% and 13.19%, the “Population Healthy Nuclei (%)” value [5] was 34.14% and 19.44% and the “Population Hoechst High Intensity Objects (%)” value [5] was 0%. For the same compound, the “Population Mitochondria Different-Phenotype (%)” value [5] was 1.77% and 10.71%, the “Population Mitotic Cells (%)” value [5] was 26.32% and 14.43% and the “Population Normal (%)” value [5] was 100%. For the same compound, the “Population Pyknosed Nuclei (%)” value [5] was 57.4% and 67.36%, the “Population Tubulin-Different-Phenotype (%)” value [5] was 5.31% and 0% and the “Total Cell Count” value [5] was 331 and 144. For the same compound, the “Population Apoptotic (%)” value [6] was 96.14% and 98.84%, the “Population Fragmented Nuclei (%)” value [6] was 9.73% and 10.67% and the “Population Healthy Nuclei (%)” value [6] was 29.2% and 32%. For the same compound, the “Population Hoechst High Intensity Objects (%)” value [6] was 0%, the “Population Membrane Permeable-Phenotype (%)” value [6] was 12.12% and 29.17% and the “Population Mitochondria Different-Phenotype (%)” value [6] was 23.23% and 35.42%. For the same compound, the “Population Mitotic Cells (%)” value [6] was 3.86% and 1.16%, the “Population Normal (%)” value [6] was 100% and the “Population Pyknosed Nuclei (%)” value [6] was 61.06% and 57.33%. For the same compound, the “Population Tubulin-Different-Phenotype (%)” value [6] was 14.14% and 16.67% and the “Total Cell Count” value [6] was 339 and 150.

For `O=C(Nc1cc(-c2ccccc2)nn1-c1ccccc1F)c1ccc([N+](=O)[O-])cc1`, the “Population Apoptotic (%)” value [1] was 86% and 91%, the “Population Fragmented Nuclei (%)” value [1] was 25% and 14% and the “Population Healthy Nuclei (%)” value [1] was 66% and 78%. The “Population Hoechst High Intensity Objects (%)” value [1] was 4% and 1%, the “Population Membrane Permeable-Phenotype (%)” value [1] was 10% and 9% and the “Population Mitochondria Different-Phenotype (%)” value [1] was 4%. The “Population Mitotic Cells (%)” value [1] was 13% and 8%, the “Population Normal (%)” value [1] was 95% and 98% and the “Population Pyknosed Nuclei (%)” value [1] was 8% and 6%. For the same compound, the “Population Tubulin-Different-Phenotype (%)” value [1] was 4% and 9%, the “Total Cell Count” value [1] was 293 and 182 and the “Population Apoptotic (%)” value [2] was 66% and 94%. The “Population Fragmented Nuclei (%)” value [2] was 30% and 12%, the “Population Healthy Nuclei (%)” value [2] was 60% and 73% and the “Population Hoechst High Intensity Objects (%)” value [2] was 3% and 0%. For the same compound, the “Population Membrane Permeable-Phenotype (%)” value [2] was 11%, the “Population Mitochondria Different-Phenotype (%)” value [2] was 5% and 8% and the “Population Normal (%)” value [2] was 96% and 100%. The “Population Pyknosed Nuclei (%)” value [2] was 9% and 13%, the “Population Tubulin-Different-Phenotype (%)” value [2] was 7% and 6% and the “Total Cell Count” value [2] was 293 and 134. For the same compound, the “Population Apoptotic (%)” value [3] was 91% and 100%, the “Population Fragmented Nuclei (%)” value [3] was 24% and 15% and the “Population Healthy Nuclei (%)” value [3] was 68% and 76%. For the same compound, the “Population Hoechst High Intensity Objects (%)” value [3] was 3% and 1%, the “Population Membrane Permeable-Phenotype (%)” value [3] was 6% and 9% and the “Population Mitochondria Different-Phenotype (%)” value [3] was 4% and 5%. For the same compound, the “Population Mitotic Cells (%)” value [3] was 8% and 0%, the “Population Normal (%)” value [3] was 96% and 98% and the “Population Pyknosed Nuclei (%)” value [3] was 7% and 8%. For the same compound, the “Population Tubulin-Different-Phenotype (%)” value [3] was 5% and 6%, the “Total Cell Count” value [3] was 342 and 226 and the “Population Apoptotic (%)” value [4] was 91% and 100%. The “Population Fragmented Nuclei (%)” value [4] was 25% and 14%, the “Population Healthy Nuclei (%)” value [4] was 64% and 76% and the “Population Hoechst High Intensity Objects (%)” value [4] was 1% and 0%. For the same compound, the “Population Membrane Permeable-Phenotype (%)” value [4] was 7% and 11%, the “Population Mitochondria Different-Phenotype (%)” value [4] was 3% and 8% and the “Population Mitotic Cells (%)” value [4] was 8% and 0%. For the same compound, the “Population Normal (%)” value [4] was 98% and 99%, the “Population Pyknosed Nuclei (%)” value [4] was 9% and the “Population Tubulin-Different-Phenotype (%)” value [4] was 5% and 8%. The “Total Cell Count” value [4] was 353 and 164, the “Population Apoptotic (%)” value [5] was 89% and 90% and the “Population Fragmented Nuclei (%)” value [5] was 17% and 12%. For the same compound, the “Population Healthy Nuclei (%)” value [5] was 73% and 79%, the “Population Hoechst High Intensity Objects (%)” value [5] was 2% and 1% and the “Population Membrane Permeable-Phenotype (%)” value [5] was 9% and 6%. The “Population Mitochondria Different-Phenotype (%)” value [5] was 5% and 4%, the “Population Mitotic Cells (%)” value [5] was 10% and the “Population Normal (%)” value [5] was 97% and 98%. For the same compound, the “Population Pyknosed Nuclei (%)” value [5] was 8%, the “Population Tubulin-Different-Phenotype (%)” value [5] was 5% and the “Total Cell Count” value [5] was 475 and 371. For the same compound, the “Population Apoptotic (%)” value [6] was 81% and 89%, the “Population Fragmented Nuclei (%)” value [6] was 20% and 10% and the “Population Healthy Nuclei (%)” value [6] was 67% and 76%. The “Population Hoechst High Intensity Objects (%)” value [6] was 2%, the “Population Membrane Permeable-Phenotype (%)” value [6] was 8% and 11% and the “Population Mitochondria Different-Phenotype (%)” value [6] was 4% and 8%. For the same compound, the “Population Mitotic Cells (%)” value [6] was 18% and 10%, the “Population Normal (%)” value [6] was 97% and the “Population Pyknosed Nuclei (%)” value [6] was 12% and 13%. For the same compound, the “Population Tubulin-Different-Phenotype (%)” value [6] was 6% and 8% and the “Total Cell Count” value [6] was 445 and 226.
